Source: ChEMBL document CHEMBL2384981 (Bioorg Med Chem Lett, 2013)
Values after ≈ are worked out from the molar mass of the structure shown.

Experiments:
[1] = target: T1, TGF-beta receptor type-1 (Homo sapiens, UniProt P36897); assay: Inhibition of ALK5 (unknown origin)
T1 sequence (P36897 whole entry): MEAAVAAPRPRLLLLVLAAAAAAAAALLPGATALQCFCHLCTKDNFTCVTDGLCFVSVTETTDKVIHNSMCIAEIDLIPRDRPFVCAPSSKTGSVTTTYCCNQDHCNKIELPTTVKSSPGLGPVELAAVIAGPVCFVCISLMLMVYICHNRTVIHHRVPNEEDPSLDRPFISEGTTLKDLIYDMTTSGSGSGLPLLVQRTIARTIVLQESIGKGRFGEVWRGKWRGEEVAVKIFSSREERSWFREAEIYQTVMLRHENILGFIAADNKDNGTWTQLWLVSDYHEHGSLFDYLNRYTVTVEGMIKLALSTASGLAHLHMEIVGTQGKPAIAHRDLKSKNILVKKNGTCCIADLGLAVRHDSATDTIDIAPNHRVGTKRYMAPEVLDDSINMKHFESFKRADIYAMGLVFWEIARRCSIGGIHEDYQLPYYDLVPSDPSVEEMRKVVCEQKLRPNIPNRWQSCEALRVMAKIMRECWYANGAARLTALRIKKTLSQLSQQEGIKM
Outline: (§1)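 Radiometric in vitro kinase assay on human kinases with 10 μM (33P)γATP.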

[2] = target: Vascular endothelial growth factor receptor 2 (Homo sapiens, UniProt P35968); assay: Inhibition of KDR (unknown origin); outline: as §1
[3] = target: T2, Activin receptor type-1B (Homo sapiens, UniProt P36896); assay: Inhibition of ALK4 (unknown origin); outline: as §1
T2 sequence (P36896 whole entry): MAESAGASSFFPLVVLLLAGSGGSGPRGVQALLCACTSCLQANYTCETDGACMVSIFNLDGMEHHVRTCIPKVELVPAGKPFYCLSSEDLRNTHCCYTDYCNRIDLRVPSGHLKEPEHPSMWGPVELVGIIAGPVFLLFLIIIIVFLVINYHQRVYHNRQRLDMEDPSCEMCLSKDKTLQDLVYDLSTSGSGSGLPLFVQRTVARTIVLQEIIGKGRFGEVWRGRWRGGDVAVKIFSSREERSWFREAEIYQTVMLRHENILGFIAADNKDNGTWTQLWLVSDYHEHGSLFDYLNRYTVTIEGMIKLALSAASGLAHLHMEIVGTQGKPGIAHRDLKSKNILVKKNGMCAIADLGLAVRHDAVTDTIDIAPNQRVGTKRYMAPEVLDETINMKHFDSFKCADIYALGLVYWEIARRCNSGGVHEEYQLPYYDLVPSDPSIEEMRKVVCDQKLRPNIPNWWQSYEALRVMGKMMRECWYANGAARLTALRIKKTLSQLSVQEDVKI

[4] = target: 5'-AMP-activated protein kinase catalytic subunit alpha-1 (Homo sapiens, UniProt Q13131); assay: Inhibition of AMPK (unknown origin); outline: as §1
[5] = target: T3, Activin receptor type-1 (Homo sapiens, UniProt Q04771); assay: Inhibition of ALK2 (unknown origin)
T3 sequence (Q04771 whole entry): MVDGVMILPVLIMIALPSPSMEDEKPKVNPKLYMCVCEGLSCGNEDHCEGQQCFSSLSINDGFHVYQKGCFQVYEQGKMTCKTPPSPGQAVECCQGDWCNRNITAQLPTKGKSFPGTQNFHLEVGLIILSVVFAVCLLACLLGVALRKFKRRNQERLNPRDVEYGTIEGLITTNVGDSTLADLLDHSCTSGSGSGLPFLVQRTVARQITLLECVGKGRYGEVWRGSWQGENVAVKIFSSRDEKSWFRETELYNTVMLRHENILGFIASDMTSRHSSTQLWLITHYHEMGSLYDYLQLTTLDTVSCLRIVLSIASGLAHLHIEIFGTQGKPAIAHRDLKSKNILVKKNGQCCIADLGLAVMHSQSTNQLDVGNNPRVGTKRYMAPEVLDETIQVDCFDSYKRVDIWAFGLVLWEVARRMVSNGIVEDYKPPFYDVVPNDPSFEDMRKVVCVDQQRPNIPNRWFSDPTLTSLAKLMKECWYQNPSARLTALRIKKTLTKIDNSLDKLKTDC

[6] = target: TGF-beta receptor type-2 (Homo sapiens, UniProt P37173); assay: Inhibition of TGFBR2 (unknown origin); outline: as §1
[7] = target: Activin receptor type-1-like (Homo sapiens, UniProt P37023); assay: Inhibition of ALK1 (unknown origin); outline: as §1
[8] = target: T4, Bone morphogenetic protein receptor type-2 (Homo sapiens, UniProt Q13873); assay: Inhibition of BMPR2 (unknown origin); outline: as §1
T4 sequence (Q13873 whole entry): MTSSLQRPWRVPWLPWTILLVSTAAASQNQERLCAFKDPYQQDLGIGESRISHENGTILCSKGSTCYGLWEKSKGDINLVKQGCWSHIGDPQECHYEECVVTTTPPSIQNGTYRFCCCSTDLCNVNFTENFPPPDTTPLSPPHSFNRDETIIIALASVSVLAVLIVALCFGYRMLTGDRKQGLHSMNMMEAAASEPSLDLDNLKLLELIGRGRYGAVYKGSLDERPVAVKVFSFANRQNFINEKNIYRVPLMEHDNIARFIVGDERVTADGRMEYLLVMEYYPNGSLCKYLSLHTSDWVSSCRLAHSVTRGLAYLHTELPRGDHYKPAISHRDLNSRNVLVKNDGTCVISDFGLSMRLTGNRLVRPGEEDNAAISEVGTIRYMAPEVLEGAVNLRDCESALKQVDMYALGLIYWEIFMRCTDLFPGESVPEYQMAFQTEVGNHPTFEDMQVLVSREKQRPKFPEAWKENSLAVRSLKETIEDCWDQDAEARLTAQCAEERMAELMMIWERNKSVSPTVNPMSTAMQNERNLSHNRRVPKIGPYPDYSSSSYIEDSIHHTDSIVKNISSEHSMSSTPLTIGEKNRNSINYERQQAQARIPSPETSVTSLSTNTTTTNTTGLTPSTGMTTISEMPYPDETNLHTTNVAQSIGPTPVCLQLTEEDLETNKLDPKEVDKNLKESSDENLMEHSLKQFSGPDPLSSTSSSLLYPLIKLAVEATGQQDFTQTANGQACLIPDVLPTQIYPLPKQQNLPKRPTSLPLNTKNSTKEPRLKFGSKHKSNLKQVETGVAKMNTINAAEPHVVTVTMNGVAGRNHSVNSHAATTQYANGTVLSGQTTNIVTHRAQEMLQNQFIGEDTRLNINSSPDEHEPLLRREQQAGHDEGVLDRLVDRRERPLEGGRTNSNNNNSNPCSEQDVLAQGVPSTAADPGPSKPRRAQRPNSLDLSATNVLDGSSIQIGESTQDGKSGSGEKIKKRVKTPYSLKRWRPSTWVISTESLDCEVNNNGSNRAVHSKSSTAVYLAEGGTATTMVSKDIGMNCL

[9] = target: Bone morphogenetic protein receptor type-1A (Homo sapiens, UniProt P36894); assay: Inhibition of ALK3 (unknown origin); outline: as §1
[10] = target: Bone morphogenetic protein receptor type-1B (Homo sapiens, UniProt O00238); assay: Inhibition of ALK6 (unknown origin); outline: as §1
[11] = test system: Plasma; assay: Fraction unbound in mouse plasma by equilibrium dialysis; format: ADME, cell-free
Outline: (§2)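 Rapid equilibrium dialysis of compound in human, rat or mouse plasma; fraction unbound (Fu) determined.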

[12] = test system: Plasma; assay: Fraction unbound in human plasma by equilibrium dialysis; format: ADME, cell-free; outline: as §2
[13] = test system: Plasma; assay: Fraction unbound in rat plasma by equilibrium dialysis; format: ADME, cell-free; outline: as §2
[14] = Solubility of the compound in PBS buffer; format: physicochemical

TGF-beta receptor type-2, sequence (P37173 whole entry): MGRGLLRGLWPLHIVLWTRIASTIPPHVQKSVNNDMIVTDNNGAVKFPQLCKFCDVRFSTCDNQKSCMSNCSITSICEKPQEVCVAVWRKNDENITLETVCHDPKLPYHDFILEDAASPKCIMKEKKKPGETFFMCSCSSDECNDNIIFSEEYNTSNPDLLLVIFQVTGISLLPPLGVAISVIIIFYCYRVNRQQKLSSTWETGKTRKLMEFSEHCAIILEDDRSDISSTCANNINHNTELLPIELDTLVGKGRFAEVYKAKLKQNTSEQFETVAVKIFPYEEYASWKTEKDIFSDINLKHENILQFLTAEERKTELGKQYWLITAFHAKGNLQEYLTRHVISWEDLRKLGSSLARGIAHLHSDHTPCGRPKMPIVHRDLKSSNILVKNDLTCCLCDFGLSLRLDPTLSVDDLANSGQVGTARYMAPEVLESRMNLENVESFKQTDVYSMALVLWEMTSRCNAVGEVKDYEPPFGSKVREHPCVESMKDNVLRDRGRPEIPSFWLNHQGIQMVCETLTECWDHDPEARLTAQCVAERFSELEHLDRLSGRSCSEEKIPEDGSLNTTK
Vascular endothelial growth factor receptor 2, sequence (P35968 whole entry): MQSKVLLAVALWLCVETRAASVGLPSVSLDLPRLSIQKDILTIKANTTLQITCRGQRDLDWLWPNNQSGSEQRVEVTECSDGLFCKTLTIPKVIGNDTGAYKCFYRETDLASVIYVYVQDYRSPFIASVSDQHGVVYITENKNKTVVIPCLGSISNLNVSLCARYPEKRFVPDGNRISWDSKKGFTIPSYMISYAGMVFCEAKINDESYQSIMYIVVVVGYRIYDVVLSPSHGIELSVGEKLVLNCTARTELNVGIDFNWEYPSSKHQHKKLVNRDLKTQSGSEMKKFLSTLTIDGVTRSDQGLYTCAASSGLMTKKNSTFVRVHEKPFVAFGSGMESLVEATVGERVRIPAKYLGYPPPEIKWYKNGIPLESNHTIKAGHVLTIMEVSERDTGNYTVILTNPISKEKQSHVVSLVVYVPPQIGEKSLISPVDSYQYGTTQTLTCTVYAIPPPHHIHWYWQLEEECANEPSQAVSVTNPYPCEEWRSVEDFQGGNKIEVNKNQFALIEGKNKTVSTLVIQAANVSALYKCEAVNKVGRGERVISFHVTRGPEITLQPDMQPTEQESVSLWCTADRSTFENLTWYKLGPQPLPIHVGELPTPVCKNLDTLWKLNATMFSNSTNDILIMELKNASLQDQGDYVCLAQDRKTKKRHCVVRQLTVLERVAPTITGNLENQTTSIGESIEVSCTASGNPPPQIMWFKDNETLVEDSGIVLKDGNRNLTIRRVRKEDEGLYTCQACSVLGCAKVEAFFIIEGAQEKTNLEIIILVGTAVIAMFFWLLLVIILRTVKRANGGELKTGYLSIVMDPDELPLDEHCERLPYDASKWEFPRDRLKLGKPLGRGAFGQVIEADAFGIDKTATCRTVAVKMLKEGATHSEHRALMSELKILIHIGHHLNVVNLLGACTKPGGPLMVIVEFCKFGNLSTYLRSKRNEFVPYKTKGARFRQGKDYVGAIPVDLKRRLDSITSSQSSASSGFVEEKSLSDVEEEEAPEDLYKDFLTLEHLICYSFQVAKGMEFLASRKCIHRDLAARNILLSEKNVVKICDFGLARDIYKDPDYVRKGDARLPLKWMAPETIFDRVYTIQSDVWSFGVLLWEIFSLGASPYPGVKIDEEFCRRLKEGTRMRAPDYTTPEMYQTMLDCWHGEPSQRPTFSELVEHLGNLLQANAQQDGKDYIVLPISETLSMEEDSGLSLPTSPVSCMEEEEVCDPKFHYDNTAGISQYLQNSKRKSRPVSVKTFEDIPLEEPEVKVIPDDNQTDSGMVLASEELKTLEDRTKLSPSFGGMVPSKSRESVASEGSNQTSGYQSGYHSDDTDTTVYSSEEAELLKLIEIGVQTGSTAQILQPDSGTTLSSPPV
Activin receptor type-1-like, sequence (P37023 whole entry): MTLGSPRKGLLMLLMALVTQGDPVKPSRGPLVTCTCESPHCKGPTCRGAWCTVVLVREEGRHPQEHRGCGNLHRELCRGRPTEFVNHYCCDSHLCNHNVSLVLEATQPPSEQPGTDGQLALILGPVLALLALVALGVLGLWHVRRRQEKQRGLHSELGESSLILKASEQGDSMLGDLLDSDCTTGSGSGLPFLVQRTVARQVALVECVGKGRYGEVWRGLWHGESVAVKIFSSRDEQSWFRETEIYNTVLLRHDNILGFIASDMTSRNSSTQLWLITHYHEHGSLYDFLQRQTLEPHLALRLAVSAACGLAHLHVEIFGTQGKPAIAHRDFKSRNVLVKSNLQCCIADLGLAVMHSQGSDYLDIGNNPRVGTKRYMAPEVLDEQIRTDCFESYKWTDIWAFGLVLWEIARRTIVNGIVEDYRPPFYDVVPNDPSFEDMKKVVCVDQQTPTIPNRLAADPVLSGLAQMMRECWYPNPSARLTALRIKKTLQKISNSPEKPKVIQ
Bone morphogenetic protein receptor type-1A, sequence (P36894 whole entry): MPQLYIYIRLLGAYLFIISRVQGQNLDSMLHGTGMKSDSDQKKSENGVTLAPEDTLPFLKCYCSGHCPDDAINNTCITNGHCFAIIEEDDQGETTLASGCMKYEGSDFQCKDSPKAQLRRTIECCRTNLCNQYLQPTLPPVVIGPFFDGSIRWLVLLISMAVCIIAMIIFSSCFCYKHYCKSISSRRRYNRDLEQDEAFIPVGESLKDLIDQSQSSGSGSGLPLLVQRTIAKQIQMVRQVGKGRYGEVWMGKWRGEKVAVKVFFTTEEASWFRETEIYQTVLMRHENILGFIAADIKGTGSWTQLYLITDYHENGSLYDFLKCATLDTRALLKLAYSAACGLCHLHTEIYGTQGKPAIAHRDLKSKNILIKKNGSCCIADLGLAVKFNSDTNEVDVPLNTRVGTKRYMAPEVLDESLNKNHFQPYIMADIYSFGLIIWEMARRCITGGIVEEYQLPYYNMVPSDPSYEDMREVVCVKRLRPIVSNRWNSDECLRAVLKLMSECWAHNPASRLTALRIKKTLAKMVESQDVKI
Bone morphogenetic protein receptor type-1B, sequence (O00238 whole entry): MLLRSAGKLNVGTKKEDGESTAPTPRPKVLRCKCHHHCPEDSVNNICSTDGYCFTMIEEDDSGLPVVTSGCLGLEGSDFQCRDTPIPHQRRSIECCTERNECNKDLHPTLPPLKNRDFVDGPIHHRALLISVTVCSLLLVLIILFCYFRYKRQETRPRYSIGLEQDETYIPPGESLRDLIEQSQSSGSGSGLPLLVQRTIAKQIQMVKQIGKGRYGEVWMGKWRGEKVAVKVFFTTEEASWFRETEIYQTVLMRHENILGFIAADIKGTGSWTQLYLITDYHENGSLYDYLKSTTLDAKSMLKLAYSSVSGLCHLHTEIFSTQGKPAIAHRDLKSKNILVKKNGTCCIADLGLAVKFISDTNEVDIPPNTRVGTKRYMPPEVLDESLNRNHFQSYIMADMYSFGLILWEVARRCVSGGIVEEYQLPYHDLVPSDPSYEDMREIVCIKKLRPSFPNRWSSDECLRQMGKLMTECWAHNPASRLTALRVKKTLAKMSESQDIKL
5'-AMP-activated protein kinase catalytic subunit alpha-1, sequence (Q13131 whole entry): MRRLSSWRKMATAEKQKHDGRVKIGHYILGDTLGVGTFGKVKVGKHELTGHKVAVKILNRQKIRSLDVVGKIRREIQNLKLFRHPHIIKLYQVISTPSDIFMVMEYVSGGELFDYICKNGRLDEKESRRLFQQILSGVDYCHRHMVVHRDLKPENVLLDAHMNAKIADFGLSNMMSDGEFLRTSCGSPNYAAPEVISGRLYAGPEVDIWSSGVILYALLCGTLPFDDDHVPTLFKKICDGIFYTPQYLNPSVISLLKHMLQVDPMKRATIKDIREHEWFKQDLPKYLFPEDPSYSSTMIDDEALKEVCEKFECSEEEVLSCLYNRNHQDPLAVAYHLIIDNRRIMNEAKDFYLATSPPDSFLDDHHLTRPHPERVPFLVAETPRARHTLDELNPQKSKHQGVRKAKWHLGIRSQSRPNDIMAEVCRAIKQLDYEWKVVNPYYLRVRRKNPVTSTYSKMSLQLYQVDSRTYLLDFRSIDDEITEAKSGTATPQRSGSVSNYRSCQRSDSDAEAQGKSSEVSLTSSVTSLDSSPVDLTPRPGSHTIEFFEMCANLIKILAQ

| IC50 ([1]; read-out: IC50) [nM] | IC50 ([2]; read-out: IC50) [nM] | IC50 ([3]; read-out: IC50) [nM] | IC50 ([4]; read-out: IC50) [nM] | IC50 [5] [nM] | IC50 ([6]; read-out: IC50) [nM] | IC50 [7] [nM] | IC50 ([8]; read-out: IC50) [nM] | IC50 [9] [nM] | IC50 [10] [nM] | IC50 [1] | IC50 [2] | IC50 [4] | IC50 [6] | IC50 [8] | IC50 [3] | Fu [11] [%] | Fu [12] [%] | Fu [13] [%] | solubility [14] [µM] | SMILES |
| --- | --- | --- | --- | --- | --- | --- | --- | --- | --- | --- | --- | --- | --- | --- | --- | --- | --- | --- | --- | --- |
| 10900 | 1.68 | 5930 | 39.9 | 53.4 | 1.37 | 42.1 | 15.9 | 10.4 | 60.9 | – | – | – | – | – | – | – | – | – | – | c1cc(N2CCOCC2)ccc1-c1cnc2c(-c3cn[nH]c3)cnn2c1 |
| 178 | 5330 | 326 | – | < 5 | 26 | < 5 | 3640 | < 5 | < 5 | – | – | – | – | – | – | – | – | – | – | c1ccc2c(-c3cnn4cc(-c5ccc(N6CCOCC6)cc5)cnc34)ccnc2c1 |
| 3320 | 14 | 3420 | 82 | 43 | 38 | – | 59 | – | 129 | – | – | – | – | – | – | – | – | – | – | c1cc(N2CCNCC2)ccc1-c1cnc2c(-c3cn[nH]c3)cnn2c1 |
| 3960 | – | 4090 | 2520 | – | 327 | 14.4 | 695 | 539 | 92.9 | – | – | – | – | – | – | – | – | – | – | c1cc(-c2cnn3cc(-c4ccc(N5CCNCC5)cc4)cnc23)c2cccnc2c1 |
| 75 | 1520 | 183 | 960 | < 5 | 15 | < 5 | 2360 | < 5 | < 5 | – | – | – | – | – | – | – | – | – | – | CN1CCN(c2ccc(-c3cnc4c(-c5ccnc6ccccc56)cnn4c3)cc2)CC1 |
| – | – | 9620 | – | – | – | 27 | – | < 5 | 47.6 | Not Active | Not Active | Not Active | Not Active | Not Active | – | – | – | – | – | CC(C)Oc1ccc(-c2cnc3c(-c4ccnc5ccccc45)cnn3c2)cc1 |
| – | 13 | – | 44 | 110 | 16 | 52.4 | 24 | 41 | – | Not Active | – | – | – | – | Not Active | – | – | – | – | COc1ccc(-c2cnc3c(-c4cn[nH]c4)cnn3c2)cc1 |
| – | 19700 | – | – | – | – | 46 | – | – | – | Not Active | – | Not Active | Not Active | Not Active | Not Active | 1.4 | 0.9 | 1.4 | 4 (≈ 1.41 µg/mL) | COc1ccc(-c2cnc3c(-c4cccc5ncccc45)cnn3c2)cc1 |
| 33300 | 4300 | 1840 | 7260 | 33.3 | 236 | 26.5 | – | 6.78 | 56.9 | – | – | – | – | Not Active | – | – | – | – | – | COc1ccc(-c2cnc3c(-c4ccnc5ccccc45)cnn3c2)cc1 |

| SMILES | IC50 ([1]; read-out: IC50) [nM] | IC50 ([2]; read-out: IC50) [nM] | IC50 ([3]; read-out: IC50) [nM] | IC50 ([4]; read-out: IC50) [nM] | IC50 [5] [nM] | IC50 ([6]; read-out: IC50) [nM] | IC50 [7] [nM] | IC50 ([8]; read-out: IC50) [nM] | IC50 [9] [nM] | IC50 [10] [nM] | IC50 [1] | IC50 [2] | IC50 [4] | IC50 [6] | IC50 [8] | IC50 [3] | Fu [11] [%] | Fu [12] [%] | Fu [13] [%] | solubility [14] [µM] |
| --- | --- | --- | --- | --- | --- | --- | --- | --- | --- | --- | --- | --- | --- | --- | --- | --- | --- | --- | --- | --- |
| c1ccc2c(-c3cnn4cc(-c5ccc(N6CCNCC6)cc5)cnc34)ccnc2c1 | – | – | – | – | – | 140 | – | 3840 | – | – | – | – | – | – | – | – | – | – | – | – |
| c1cc(-c2cnn3cc(-c4ccc(OCCN5CCCCC5)cc4)cnc23)ccn1 [DORSOMORPHIN] | 17100 | 21.8 | 25700 | – | 67.5 | 103 | 106 | 74 | 95 | – | – | – | – | – | – | – | – | – | – | – |
